# Reference: ChEMBL document CHEMBL1795318, “Development of tetrahydroisoquinoline-based hydroxamic acid derivatives: potent histone deacetylase inhibitors with marked in vitro and in vivo antitumor activities” (J Med Chem, 2011)
# Molecular target: T1, Histone deacetylase 8 (Homo sapiens, UniProt Q9BY41)
# T1 sequence (Q9BY41 whole entry): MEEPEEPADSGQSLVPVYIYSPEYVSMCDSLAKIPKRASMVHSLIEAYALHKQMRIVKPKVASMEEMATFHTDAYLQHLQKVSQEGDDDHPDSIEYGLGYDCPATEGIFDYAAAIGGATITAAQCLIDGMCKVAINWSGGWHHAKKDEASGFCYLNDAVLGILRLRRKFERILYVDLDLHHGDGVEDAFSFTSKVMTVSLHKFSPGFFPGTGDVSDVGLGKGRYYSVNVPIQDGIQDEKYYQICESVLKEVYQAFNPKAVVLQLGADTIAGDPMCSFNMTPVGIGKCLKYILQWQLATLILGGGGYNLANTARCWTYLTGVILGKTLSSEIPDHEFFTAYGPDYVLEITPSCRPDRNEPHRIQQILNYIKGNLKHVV
# Experiment: Inhibition of HDAC8 after 30 mins by fluorescence microplate reader
# Procedure, shortened: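 HDAC8 mixed with compound at various concentrations, fluorogenic substrate added, 37 °C for 30 min; stopped with developer containing trypsin and TSA. Fluorescence read after 20 min (ex 390/em 460 nm); inhibition relative to control wells, IC50 by regression of concentration/inhibition data; mean ± SD of at least three determinations.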
row,IC50 [nM],Compound
1,1040,CC[C@H](C)[C@H](N)C(=O)N1Cc2cc(OCC(=O)NO)ccc2C[C@H]1C(=O)Nc1ccc(OC)cc1
2,182,COc1ccc(NC(=O)[C@@H]2Cc3ccc(OCC(=O)NO)cc3CN2C(=O)[C@H](C)NC(=O)OC(C)(C)C)cc1
3,1280,COc1ccc(NC(=O)[C@@H]2Cc3ccc(OCC(=O)NO)cc3CN2C(=O)[C@H](C)N)cc1
4,481,COc1ccc(NC(=O)[C@@H]2Cc3ccc(OCC(=O)NO)cc3CN2C(=O)[C@@H]2CCCN2)cc1
5,675,COc1ccc(NC(=O)[C@@H]2Cc3ccc(OCC(=O)NO)cc3CN2C(=O)[C@@H](N)CC(C)C)cc1
6,368,COc1ccc(NC(=O)[C@@H]2Cc3ccc(OCC(=O)NO)cc3CN2C(=O)[C@@H](N)Cc2ccccc2)cc1
7,163,COc1ccc(NC(=O)[C@@H]2Cc3ccc(OCC(=O)NO)cc3CN2C(=O)[C@H](CC(C)C)NC(=O)OC(C)(C)C)cc1
8,2140,COc1ccc(NC(=O)[C@@H]2Cc3ccc(OCC(=O)NO)cc3CN2C(=O)CN)cc1
9,1020,COc1ccc(NC(=O)[C@@H]2Cc3ccc(OCC(=O)NO)cc3CN2C(=O)[C@@H](N)C(C)C)cc1

# Continued, compound first:
row,Compound,IC50 [nM]
1,COc1ccc(NC(=O)[C@@H]2Cc3ccc(OCC(=O)NO)cc3CN2CCc2ccccc2)cc1,1020
2,COc1ccc(NC(=O)[C@@H]2Cc3ccc(OCC(=O)NO)cc3CN2C(=O)CNC(=O)OC(C)(C)C)cc1,514
3,O=C(COc1ccc2c(c1)CN(C(=O)CCc1ccccc1)[C@H](C(=O)Nc1ccccc1)C2)NO,759
4,COc1ccc(NC(=O)[C@@H]2Cc3ccc(OCC(=O)NO)cc3CN2CCCc2ccccc2)cc1,1720
5,COc1ccc(NC(=O)[C@@H]2Cc3ccc(OCC(=O)NO)cc3CN2C(=O)[C@@H](N)Cc2ccc(O)cc2)cc1,634
6,COc1ccc(NC(=O)[C@@H]2Cc3ccc(OCC(=O)NO)cc3CN2C(=O)[C@H](Cc2ccc(O)cc2)NC(=O)OC(C)(C)C)cc1,175
7,O=C(COc1ccc2c(c1)CN(C(=O)CCc1ccccc1)[C@H](C(=O)NCCc1ccccc1)C2)NO,692
8,COc1ccc(NC(=O)[C@@H]2Cc3ccc(OCC(=O)NO)cc3CN2C(=O)[C@@H]2CCCN2C(=O)OC(C)(C)C)cc1,212
9,COc1ccc(NC(=O)[C@@H]2Cc3ccc(OCC(=O)NO)cc3CN2Cc2ccccc2)cc1,1920
